Results reported in ChEMBL document CHEMBL2169846, “Design and synthesis of Pictet-Spengler condensation products that exhibit oncogenic-RAS synthetic lethality and induce non-apoptotic cell death” (Bioorg Med Chem Lett, 2012).
Activity calls are given as the source filed them. The calls are words filed in the database; no cut-off is given here.

How the values were obtained:
[1] = Stability of the compound assessed as GSH adduct formation after 24 hrs by mass spectroscopy; format: physicochemical
BJeH [2] = experiment: Induction of apoptosis in human BJeH cells expressing wild type RAS assessed as caspase 7 activation after 28 hrs by Apo-One assay; format: functional, cell-based
Summary of the method: (§1)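 BJ-TERT and BJ-TERT/LT/ST/RAS(V12) cells given compound as a two-fold, 14-point dilution series for 28 h. Alamar blue then added for viability, and caspase 3/7 activation detected by Apo-ONE in the same wells.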

[3] = Stability of the compound in phosphate buffered saline after 24 hrs by mass spectroscopy; format: physicochemical; settings: buffer
BJeLR [4] = experiment: Induction of apoptosis in human BJeLR cells expressing RAS G12V mutant assessed as caspase 7 activation after 28 hrs by Apo-One assay; format: functional, cell-based; summary of the method: as §1
[5] = target: E3 ubiquitin-protein ligase Mdm2 (Homo sapiens) (UniProt Q00987); experiment: Inhibition of wild type Mdm2 at 20 ug/mL after 2 hrs by cell-based luciferase assay
[6] = tested on: E3 ubiquitin-protein ligase Mdm2 (Homo sapiens), Q00987 [C464A]; experiment: Inhibition of Mdm2 C464A mutant at 20 ug/mL after 2 hrs by cell-based luciferase assay
RKO = experiment: Cytotoxicity against human RKO cells after 48 hrs by alamar blue assay; format: functional; settings: read-out: LC50 (the source's name)
[7] = Cytotoxicity against human HT1299 cells after 48 hrs by alamar blue assay; format: functional; settings: HT1299, 48 h, read-out: LC50 (the source's name)
[8] = Cytotoxicity against human BJeH cells expressing wild type RAS after 48 hrs by alamar blue assay; format: functional, cell-based; settings: read-out: LC50 (the source's name)
[9] = Cytotoxicity against human BJeLR cells expressing RAS G12V mutant after 48 hrs by alamar blue assay; format: functional, cell-based; settings: read-out: LC50 (the source's name)
MCF7 = experiment: Cytotoxicity against human MCF7 cells at 20 ug/mL after 48 hrs by alamar blue assay; format: functional, cell-based
Summary of the method: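 Each cell line exposed for 48 h to a 2-fold, 12-point dilution series beginning at 20 µg/mL. Viability by Alamar blue; LC50 derived from the curves.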

[10] = Ratio of MEL24 LC50 to compound LC50 for human BJeLR cells expressing RAS G12V mutant; format: functional
[11] = Cytotoxicity against human BJeH cells expressing wild type RAS; format: functional; settings: read-out: LC50 (the source's name)
[12] = Cytotoxicity against human BJeH-LT cells expressing wild type RAS; format: functional; settings: read-out: LC50 (the source's name)
[13] = Cytotoxicity against human BJeLR cells expressing RAS G12V mutant; format: functional; settings: read-out: LC50 (the source's name)
[14] = Cytotoxicity against human DRD cells expressing RAS G12V mutant; format: functional; settings: read-out: LC50 (the source's name)
[15] = Growth inhibition of human BJeH cells expressing wild type RAS relative to control; format: functional
Summary of the method: (§2)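 Four cell lines treated for 48 h in a two-fold, 7-point dilution series. Viability by Alamar blue reading. LC50 and maximum growth-inhibitory efficacy were tabulated as ± SEM of triplicates.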

[16] = Growth inhibition of human BJeH-LT cells expressing wild type RAS relative to control; format: functional; summary of the method: as §2
[17] = Growth inhibition of human BJeLR cells expressing RAS G12V mutant relative to control; format: functional; summary of the method: as §2
[18] = Growth inhibition of human DRD cells expressing RAS G12V mutant relative to control; format: functional; summary of the method: as §2
[19] = Selectivity ratio of LC50 for human BJeH cells to LC50 for human BJeLR cells expressing RAS G12V mutant; format: functional
Summary of the method: (§3)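 LC50 of BJ-TERT divided by LC50 of the RAS(V12)-transformed line or of DRD cells.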

[20] = Selectivity ratio of LC50 for human BJeH cells to LC50 for human DRD cells; format: functional; summary of the method: as §3
BJeLR [21] = experiment: Cytotoxicity against human BJeLR cells expressing RAS G12V mutant at 30 uM at 12 hrs by trypan blue staining; format: functional, cell-based
Summary of the method: (§4)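 Time-course in BJ-TERT/LT/ST/RAS^V12 cells exposed for the designated times to erastin (10 µM), test compound (30 µM) or RSL3 (0.57 µM) to follow onset of death. Data representative of duplicate experiments.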

BJeLR [22] = experiment: Cytotoxicity against human BJeLR cells expressing RAS G12V mutant at 30 uM at 24 hrs by trypan blue staining; format: functional, cell-based; summary of the method: as §4
BJeH [23] = experiment: Cytotoxicity against human BJeH cells expressing wild type RAS at 30 uM after 24 hrs by trypan blue staining; format: functional, cell-based
BJeLR [24] = experiment: Cytotoxicity against human BJeLR cells expressing RAS G12V mutant at high concentration after 28 hrs by alamar blue assay; format: functional, cell-based
Summary of the method: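 BJ-TERT/LT/ST/RAS^V12 cells treated for 28 h across a two-fold, 14-point dilution series. Viability was read by Alamar blue, and caspase 3/7 activation was detected by Apo-ONE in the same cells.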

BJeLR [25] = experiment: Induction of apoptosis in human BJeLR cells expressing RAS G12V mutant assessed as caspase 3 activation after 28 hrs by Apo-One assay; format: functional, cell-based; summary of the method: as §1
BJeH [26] = experiment: Induction of apoptosis in human BJeH cells expressing wild type RAS assessed as caspase 3 activation after 28 hrs by Apo-One assay; format: functional, cell-based; summary of the method: as §1
HT-1080 [27] = experiment: Cytotoxicity against human HT1080 after 48 hrs by alamar blue assay in presence of z-VAD-fmk; format: functional, cell-based
Summary of the method: (§5)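 HT1080 cells given the test compound together with a rescue agent: deferoxamine 152 µM, α-tocopherol 100 µM, z-VAD-fmk 45 µM or Boc-D-fmk 50 µM. Viability read out afterwards.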

HT-1080 [28] = experiment: Cytotoxicity against human HT1080 after 48 hrs by alamar blue assay in presence of Boc-D-fmk; format: functional, cell-based; summary of the method: as §5
HT-1080 [29] = experiment: Cytotoxicity against human HT1080 after 48 hrs by alamar blue assay in presence of deferoxamine; format: functional, cell-based; summary of the method: as §5
HT-1080 [30] = experiment: Cytotoxicity against human HT1080 after 48 hrs by alamar blue assay in presence of alpha-tocopherol; format: functional, cell-based; summary of the method: as §5
BJeH [31] = experiment: Induction of reactive oxygen species production in human BJeH cells expressing wild type RAS after 18 hrs by DCF-based flow cytometric analysis; format: functional, cell-based
BJeLR [32] = experiment: Induction of reactive oxygen species production in human BJeLR cells expressing RAS G12V mutant after 18 hrs by DCF-based flow cytometric analysis; format: functional, cell-based

E3 ubiquitin-protein ligase Mdm2 (Homo sapiens), sequence (Q00987 whole entry, looked up): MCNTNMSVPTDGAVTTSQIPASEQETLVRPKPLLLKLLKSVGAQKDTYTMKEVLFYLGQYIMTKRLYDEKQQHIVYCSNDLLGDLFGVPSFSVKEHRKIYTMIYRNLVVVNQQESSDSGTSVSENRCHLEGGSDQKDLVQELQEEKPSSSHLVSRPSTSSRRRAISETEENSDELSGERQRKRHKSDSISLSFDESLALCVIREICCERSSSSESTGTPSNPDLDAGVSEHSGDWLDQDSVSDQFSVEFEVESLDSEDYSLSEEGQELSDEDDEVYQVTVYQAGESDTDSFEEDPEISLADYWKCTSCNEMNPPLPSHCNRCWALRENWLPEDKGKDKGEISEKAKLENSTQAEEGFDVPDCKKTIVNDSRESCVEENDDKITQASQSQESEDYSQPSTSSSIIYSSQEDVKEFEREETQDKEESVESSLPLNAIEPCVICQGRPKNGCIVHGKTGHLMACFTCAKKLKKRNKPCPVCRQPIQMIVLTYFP
E3 ubiquitin-protein ligase Mdm2 (Homo sapiens), Q00987 [C464A], sequence (Q00987 whole entry C464A): as the sequence (Q00987 whole entry, looked up) above, with C464A counted along it

With `CCOC(=O)C1c2c(c3ccccc3n2C)CCN1C(=O)OC` (centres undefined) as the compound, how does the Stability [1] read?
Its Stability is “Stable”.

And the Activity (BJeH [2])?
Its Activity is “inactive”.

And the Stability [3]?
Its Stability is “Stable”.

What about the Activity (BJeLR [4]) of the same compound?
The Activity was “inactive”.

What about the inhibition [5] of the same compound?
Its inhibition is “inactive”.

What about the inhibition [6] of the same compound?
Its inhibition is “inactive”.

What about the CC50 (RKO) of the same compound?
Its CC50 is 31.6 µM.

What about the CC50 [7] of the same compound?
The CC50 was 30 µM.

And the CC50 [8]?
Its CC50 is 63.2 µM.

And the CC50 [9]?
Its CC50 is 6.3 µM.

What about the Activity (MCF7) of the same compound?
The Activity was “inactive”.

What about the Ratio [10] of the same compound?
The Ratio was 4.

What about the CC50 [11] of the same compound?
The CC50 was 179 µM.

And the CC50 [12]?
The CC50 was 266 µM.

And the CC50 [13]?
Its CC50 is 20.3 µM.

What about the CC50 [14] of the same compound?
Its CC50 is 102 µM.

What about the “growth inhibition (GI)” value [15] of the same compound?
Its value is 22.1%.

And the “growth inhibition (GI)” value [16]?
The value was 8.5%.

What about the “growth inhibition (GI)” value [17] of the same compound?
The value was 98.7%.

What about the “growth inhibition (GI)” value [18] of the same compound?
The value was 67%.

What about the Ratio [19] of the same compound?
Its Ratio is 10.

What about the Ratio [20] of the same compound?
The Ratio was 3.

And the Activity (BJeLR [21])?
The Activity was “Active”.

And the Activity (BJeLR [22])?
Its Activity is “Active”.

What about the Activity (BJeH [23]) of the same compound?
Its Activity is “inactive”.

And the Activity (BJeLR [24])?
Its Activity is “Active”.

And the Activity (BJeLR [25])?
The Activity was “inactive”.

What about the Activity (BJeH [26]) of the same compound?
The Activity was “inactive”.

And the Activity (HT-1080 [27])?
Its Activity is “Active”.

What about the Activity (HT-1080 [28]) of the same compound?
Its Activity is “Active”.

And the Activity (HT-1080 [29])?
Its Activity is “inactive”.

What about the Activity (HT-1080 [30]) of the same compound?
Its Activity is “inactive”.

And the Activity (BJeH [31])?
Its Activity is “Active”.

What about the Activity (BJeLR [32]) of the same compound?
Its Activity is “Active”.
